How the values were obtained:
[1] = target: Myosin light chain kinase, smooth muscle (Homo sapiens) (UniProt Q15746); experiment: Inhibition of human MLCK assessed as residual activity at 1 uM relative to control
[2] = target: T1, Muscle, skeletal receptor tyrosine-protein kinase (Homo sapiens) (UniProt O15146); experiment: Inhibition of human MuSK assessed as residual activity at 1 uM relative to control
T1 sequence (whole entry): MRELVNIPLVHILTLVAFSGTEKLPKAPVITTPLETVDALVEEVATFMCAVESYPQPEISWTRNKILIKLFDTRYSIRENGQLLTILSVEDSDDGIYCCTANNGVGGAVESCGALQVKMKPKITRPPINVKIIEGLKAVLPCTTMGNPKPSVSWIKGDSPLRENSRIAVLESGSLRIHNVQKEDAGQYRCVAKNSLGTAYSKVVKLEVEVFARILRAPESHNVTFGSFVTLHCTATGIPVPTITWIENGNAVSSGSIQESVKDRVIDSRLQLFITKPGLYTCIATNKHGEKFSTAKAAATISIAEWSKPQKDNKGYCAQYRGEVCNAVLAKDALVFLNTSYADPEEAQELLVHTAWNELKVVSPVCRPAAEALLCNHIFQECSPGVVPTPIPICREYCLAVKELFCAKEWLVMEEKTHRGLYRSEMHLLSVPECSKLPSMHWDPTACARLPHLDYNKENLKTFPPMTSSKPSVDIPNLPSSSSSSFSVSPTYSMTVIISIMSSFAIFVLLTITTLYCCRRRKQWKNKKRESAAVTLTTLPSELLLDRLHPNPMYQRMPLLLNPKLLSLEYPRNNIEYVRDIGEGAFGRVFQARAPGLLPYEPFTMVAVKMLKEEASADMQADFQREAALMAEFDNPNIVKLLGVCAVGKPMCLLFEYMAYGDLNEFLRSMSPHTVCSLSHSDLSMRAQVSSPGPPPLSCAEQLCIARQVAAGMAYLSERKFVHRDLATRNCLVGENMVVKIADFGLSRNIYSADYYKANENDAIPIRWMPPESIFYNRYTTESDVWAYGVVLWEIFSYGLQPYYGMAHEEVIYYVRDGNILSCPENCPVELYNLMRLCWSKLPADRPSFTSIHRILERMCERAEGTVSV

[3] = target: Tyrosine-protein kinase Yes (Homo sapiens) (UniProt P07947); experiment: Inhibition of human Yes assessed as residual activity at 1 uM relative to control
[4] = target: Serine/threonine-protein kinase BRSK1 (Homo sapiens) (UniProt Q8TDC3); experiment: Inhibition of human BrSK1 assessed as residual activity at 1 uM relative to control
[5] = target: Protein kinase C iota type (Homo sapiens) (UniProt P41743); experiment: Inhibition of human PKCiota assessed as residual activity at 1 uM relative to control
SF-268 = experiment: Antiproliferative activity against human SF268 cells after 3 days by sulforhodamine B assay; type: functional; conditions: SF-268, 72 h
How it was run: (§1)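 Tested in the NCI 60 cell line panel. GI50 is the concentration giving 50% inhibition of cell growth, and values are the mean of two series of tests.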

[6] = target: Tyrosine-protein kinase receptor TYRO3 (Homo sapiens) (UniProt Q06418); experiment: Inhibition of human Rse assessed as residual activity at 1 uM relative to control
[7] = target: Serine/threonine-protein kinase mTOR (Homo sapiens) (UniProt P42345); experiment: Inhibition of human mTOR assessed as residual activity at 1 uM relative to control
[8] = target: Dual specificity protein kinase CLK2 (Homo sapiens) (UniProt P49760); experiment: Inhibition of human CLK2 assessed as residual activity at 1 uM relative to control
OVCAR-8 = experiment: Antiproliferative activity against human OVCAR8 cells after 3 days by sulforhodamine B assay; type: functional; conditions: OVCAR-8, 72 h; how it was run: as §1
[9] = target: Proto-oncogene tyrosine-protein kinase receptor Ret (Homo sapiens) (UniProt P07949); experiment: Inhibition of RET (unknown origin) assessed as residual activity at 1 uM relative to control
[10] = target: Focal adhesion kinase 1 (Homo sapiens) (UniProt Q05397); experiment: Inhibition of FAK fl (unknown origin) assessed as residual activity at 10 uM relative to control
[11] = target: Phosphorylase b kinase gamma catalytic chain, liver/testis isoform (Homo sapiens) (UniProt P15735); experiment: Inhibition of human PhKgamma2 assessed as residual activity at 1 uM relative to control
786-0 = experiment: Antiproliferative activity against human 786-0 cells after 3 days by sulforhodamine B assay; type: functional; conditions: 786-0, 72 h; how it was run: as §1
[12] = target: Vascular endothelial growth factor receptor 1 (Homo sapiens) (UniProt P17948); experiment: Inhibition of human Flt1 assessed as residual activity at 1 uM relative to control
[13] = target: Serine/threonine-protein kinase PAK 2 (Homo sapiens) (UniProt Q13177); experiment: Inhibition of human PAK2 assessed as residual activity at 1 uM relative to control
[14] = target: Ribosomal protein S6 kinase alpha-3 (Homo sapiens) (UniProt P51812); experiment: Inhibition of human Rsk2 assessed as residual activity at 1 uM relative to control
[15] = target: Interleukin-1 receptor-associated kinase 1 (Homo sapiens) (UniProt P51617); experiment: Inhibition of human IRAK1 assessed as residual activity at 1 uM relative to control
[16] = target: Glycogen synthase kinase-3 alpha (Homo sapiens) (UniProt P49840); experiment: Inhibition of human GSK3alpha assessed as residual activity at 1 uM relative to control
NCI-H522 = experiment: Antiproliferative activity against human NCI-H522 cells after 3 days by sulforhodamine B assay; type: functional; conditions: NCI-H522, 72 h; how it was run: as §1
[17] = Antiproliferative activity against human HCC2998 cells after 3 days by sulforhodamine B assay; type: functional; conditions: HCC 2998, 72 h; how it was run: as §1
[18] = target: Glycogen synthase kinase-3 beta (Homo sapiens) (UniProt P49841); experiment: Inhibition of GSK3-beta (unknown origin) assessed as residual activity at 10 uM relative to control
[19] = target: Receptor-type tyrosine-protein kinase FLT3 (Homo sapiens) (UniProt P36888); experiment: Inhibition of FLT3 (unknown origin) assessed as residual activity at 1 uM relative to control
[20] = target: NUAK family SNF1-like kinase 1 (Homo sapiens) (UniProt O60285); experiment: Inhibition of human ARK5 assessed as residual activity at 1 uM relative to control
[21] = target: Tyrosine-protein kinase FRK (Homo sapiens) (UniProt P42685); experiment: Inhibition of human PTK5 assessed as residual activity at 1 uM relative to control
Tyrosine-protein kinase FRK (Homo sapiens), sequence (P42685 whole entry): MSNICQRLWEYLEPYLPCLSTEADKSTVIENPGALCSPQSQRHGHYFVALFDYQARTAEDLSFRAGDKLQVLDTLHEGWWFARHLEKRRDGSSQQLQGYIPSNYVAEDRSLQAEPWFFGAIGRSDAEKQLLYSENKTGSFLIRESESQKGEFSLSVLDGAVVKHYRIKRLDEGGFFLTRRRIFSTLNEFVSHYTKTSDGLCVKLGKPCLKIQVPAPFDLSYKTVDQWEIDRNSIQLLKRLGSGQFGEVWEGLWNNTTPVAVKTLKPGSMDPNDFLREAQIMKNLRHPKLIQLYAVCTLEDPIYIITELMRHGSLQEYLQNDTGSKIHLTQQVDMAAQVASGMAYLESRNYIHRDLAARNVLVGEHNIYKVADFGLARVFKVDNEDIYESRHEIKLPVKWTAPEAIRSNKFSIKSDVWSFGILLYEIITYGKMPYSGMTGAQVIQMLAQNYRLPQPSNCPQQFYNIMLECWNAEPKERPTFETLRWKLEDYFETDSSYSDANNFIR

Ribosomal protein S6 kinase alpha-3 (Homo sapiens), sequence (P51812 whole entry): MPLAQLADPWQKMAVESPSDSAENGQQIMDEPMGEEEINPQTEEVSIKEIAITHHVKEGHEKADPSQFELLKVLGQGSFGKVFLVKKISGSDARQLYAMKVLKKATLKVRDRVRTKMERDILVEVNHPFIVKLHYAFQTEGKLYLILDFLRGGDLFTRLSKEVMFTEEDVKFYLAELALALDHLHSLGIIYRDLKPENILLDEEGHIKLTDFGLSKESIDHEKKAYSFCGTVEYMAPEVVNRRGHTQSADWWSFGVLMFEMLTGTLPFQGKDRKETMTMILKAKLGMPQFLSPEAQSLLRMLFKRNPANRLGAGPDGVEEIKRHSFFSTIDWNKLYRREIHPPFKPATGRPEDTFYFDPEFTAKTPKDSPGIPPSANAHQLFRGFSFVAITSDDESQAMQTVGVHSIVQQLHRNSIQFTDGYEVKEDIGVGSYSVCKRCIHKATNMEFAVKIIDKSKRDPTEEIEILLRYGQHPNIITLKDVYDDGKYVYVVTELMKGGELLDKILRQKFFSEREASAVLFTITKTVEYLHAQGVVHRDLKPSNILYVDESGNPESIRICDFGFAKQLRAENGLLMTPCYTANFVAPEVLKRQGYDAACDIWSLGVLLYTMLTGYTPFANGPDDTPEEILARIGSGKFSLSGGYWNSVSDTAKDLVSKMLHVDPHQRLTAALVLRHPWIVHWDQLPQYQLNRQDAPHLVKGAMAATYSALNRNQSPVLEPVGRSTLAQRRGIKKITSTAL
Dual specificity protein kinase CLK2 (Homo sapiens), sequence (P49760 whole entry, looked up): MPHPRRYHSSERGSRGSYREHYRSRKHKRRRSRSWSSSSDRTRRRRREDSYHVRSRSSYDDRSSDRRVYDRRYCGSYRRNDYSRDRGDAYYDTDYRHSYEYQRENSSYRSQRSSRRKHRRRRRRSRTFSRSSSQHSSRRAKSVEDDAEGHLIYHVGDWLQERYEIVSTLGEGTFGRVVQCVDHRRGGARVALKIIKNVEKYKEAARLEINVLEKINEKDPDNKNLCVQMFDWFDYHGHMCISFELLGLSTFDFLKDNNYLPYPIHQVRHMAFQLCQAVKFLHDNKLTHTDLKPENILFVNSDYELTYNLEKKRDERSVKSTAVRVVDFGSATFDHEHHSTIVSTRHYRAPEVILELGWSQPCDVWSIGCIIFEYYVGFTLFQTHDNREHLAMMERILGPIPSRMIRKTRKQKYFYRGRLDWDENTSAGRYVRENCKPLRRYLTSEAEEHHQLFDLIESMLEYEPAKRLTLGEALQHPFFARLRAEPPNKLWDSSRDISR
Vascular endothelial growth factor receptor 1 (Homo sapiens), sequence (P17948 whole entry): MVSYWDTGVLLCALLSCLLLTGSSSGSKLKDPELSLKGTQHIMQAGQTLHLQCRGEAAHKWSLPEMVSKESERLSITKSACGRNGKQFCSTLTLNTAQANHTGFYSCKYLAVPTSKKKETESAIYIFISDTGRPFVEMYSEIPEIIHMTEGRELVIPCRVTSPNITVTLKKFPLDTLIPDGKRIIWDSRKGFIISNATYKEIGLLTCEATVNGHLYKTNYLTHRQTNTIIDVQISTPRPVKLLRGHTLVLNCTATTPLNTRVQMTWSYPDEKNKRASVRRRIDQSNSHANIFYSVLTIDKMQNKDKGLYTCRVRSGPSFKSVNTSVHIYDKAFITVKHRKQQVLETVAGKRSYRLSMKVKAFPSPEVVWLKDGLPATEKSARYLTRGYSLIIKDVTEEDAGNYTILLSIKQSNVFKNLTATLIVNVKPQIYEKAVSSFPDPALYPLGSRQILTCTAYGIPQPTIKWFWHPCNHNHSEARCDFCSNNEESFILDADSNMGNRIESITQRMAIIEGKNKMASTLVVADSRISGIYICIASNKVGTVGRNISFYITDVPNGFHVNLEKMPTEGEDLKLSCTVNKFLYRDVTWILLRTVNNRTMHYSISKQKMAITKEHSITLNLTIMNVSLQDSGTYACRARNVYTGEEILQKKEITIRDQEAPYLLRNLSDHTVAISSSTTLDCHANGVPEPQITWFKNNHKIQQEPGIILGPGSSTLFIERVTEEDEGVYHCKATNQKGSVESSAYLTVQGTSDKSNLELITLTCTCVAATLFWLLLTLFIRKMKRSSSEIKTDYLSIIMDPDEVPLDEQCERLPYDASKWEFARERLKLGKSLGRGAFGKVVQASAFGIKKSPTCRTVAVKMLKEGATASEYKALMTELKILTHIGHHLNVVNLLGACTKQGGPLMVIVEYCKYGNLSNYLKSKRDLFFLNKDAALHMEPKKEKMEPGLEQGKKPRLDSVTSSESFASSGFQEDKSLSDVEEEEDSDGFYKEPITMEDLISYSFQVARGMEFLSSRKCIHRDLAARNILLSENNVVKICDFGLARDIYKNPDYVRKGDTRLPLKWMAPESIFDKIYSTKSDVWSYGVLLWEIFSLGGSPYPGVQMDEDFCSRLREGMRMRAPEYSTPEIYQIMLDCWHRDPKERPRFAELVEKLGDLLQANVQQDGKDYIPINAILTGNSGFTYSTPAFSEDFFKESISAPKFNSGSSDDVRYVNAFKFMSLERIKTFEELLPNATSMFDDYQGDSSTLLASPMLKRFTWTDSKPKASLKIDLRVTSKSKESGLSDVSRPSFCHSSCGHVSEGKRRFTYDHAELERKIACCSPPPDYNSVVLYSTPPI
Tyrosine-protein kinase Yes (Homo sapiens), sequence (P07947 2-543 limits assumed): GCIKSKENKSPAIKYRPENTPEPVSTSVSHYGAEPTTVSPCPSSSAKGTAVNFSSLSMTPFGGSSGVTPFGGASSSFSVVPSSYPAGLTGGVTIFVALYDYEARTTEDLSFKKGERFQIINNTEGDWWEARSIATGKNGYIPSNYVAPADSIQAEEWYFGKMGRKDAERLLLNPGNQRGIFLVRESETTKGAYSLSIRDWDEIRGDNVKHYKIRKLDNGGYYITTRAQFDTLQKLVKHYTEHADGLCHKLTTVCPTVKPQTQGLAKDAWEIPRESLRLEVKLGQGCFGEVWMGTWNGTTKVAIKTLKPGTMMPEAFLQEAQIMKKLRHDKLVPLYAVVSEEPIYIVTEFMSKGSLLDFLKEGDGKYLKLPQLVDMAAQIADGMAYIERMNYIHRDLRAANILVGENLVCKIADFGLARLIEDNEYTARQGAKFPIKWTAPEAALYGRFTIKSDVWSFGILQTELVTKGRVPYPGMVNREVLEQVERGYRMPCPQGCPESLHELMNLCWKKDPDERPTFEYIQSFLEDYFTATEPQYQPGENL
Interleukin-1 receptor-associated kinase 1 (Homo sapiens), sequence (P51617 whole entry, looked up): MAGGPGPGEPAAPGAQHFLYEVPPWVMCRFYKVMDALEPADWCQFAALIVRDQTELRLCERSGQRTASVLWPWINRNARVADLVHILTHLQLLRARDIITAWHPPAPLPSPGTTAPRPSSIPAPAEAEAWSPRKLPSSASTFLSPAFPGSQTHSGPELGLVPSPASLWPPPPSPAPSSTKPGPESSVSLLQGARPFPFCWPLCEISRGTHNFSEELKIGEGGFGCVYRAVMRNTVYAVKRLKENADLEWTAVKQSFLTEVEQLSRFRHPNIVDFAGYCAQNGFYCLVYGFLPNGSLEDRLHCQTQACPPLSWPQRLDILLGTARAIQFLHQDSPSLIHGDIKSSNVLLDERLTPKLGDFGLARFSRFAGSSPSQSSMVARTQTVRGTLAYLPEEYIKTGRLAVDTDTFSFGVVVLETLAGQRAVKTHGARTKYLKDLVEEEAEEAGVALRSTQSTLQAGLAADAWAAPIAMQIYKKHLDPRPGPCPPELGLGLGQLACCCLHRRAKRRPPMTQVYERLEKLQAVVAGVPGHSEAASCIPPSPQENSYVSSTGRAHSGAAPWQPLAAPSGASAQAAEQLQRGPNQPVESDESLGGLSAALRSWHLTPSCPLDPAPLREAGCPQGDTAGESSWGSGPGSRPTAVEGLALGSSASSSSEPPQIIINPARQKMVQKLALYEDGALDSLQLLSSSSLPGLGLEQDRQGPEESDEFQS
Glycogen synthase kinase-3 alpha (Homo sapiens), sequence (P49840 2-483 limits assumed): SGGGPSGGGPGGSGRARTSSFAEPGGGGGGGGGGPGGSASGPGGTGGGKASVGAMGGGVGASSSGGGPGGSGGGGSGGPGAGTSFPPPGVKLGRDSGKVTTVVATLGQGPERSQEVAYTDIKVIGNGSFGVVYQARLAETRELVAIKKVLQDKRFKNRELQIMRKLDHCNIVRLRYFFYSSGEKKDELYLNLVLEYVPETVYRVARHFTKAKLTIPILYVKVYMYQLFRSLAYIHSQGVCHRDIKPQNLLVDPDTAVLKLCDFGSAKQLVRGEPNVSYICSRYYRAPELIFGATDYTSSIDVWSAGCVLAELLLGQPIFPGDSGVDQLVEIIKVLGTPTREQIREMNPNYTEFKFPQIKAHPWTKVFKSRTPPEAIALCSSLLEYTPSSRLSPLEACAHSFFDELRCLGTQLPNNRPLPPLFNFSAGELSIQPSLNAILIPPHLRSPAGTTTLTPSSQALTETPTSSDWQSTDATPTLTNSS

`O=C1Nc2ncccc2/C1=C1/Nc2ncccc2C1=O` gave an Activity [1] of 73%, an Activity [2] of 134% and an Activity [3] of 120%. For the same compound, the Activity [4] was 69%, the Activity [5] was 92% and the GI50 (SF-268) was 1.62 µM. For the same compound, the Activity [6] was 93%, the Activity [7] was 99% and the Activity [8] was 81%. It also gave a GI50 (OVCAR-8) of 1.37 µM, an Activity [9] of 97% and an Activity [10] of 63%. The Activity [11] was 104%, the GI50 (786-0) was 4.19 µM and the Activity [12] was 96%. For the same compound, the Activity [13] was 124%, the Activity [14] was 94% and the Activity [15] was 89%. It also gave an Activity [16] of 68%, a GI50 (NCI-H522) of 2.18 µM and a GI50 [17] of 0.502 µM. The Activity [18] was 92%, the Activity [19] was 79% and the Activity [20] was 81%. The Activity [21] was 92%.

From ChEMBL document CHEMBL3098105, “7,7'-Diazaindirubin--a small molecule inhibitor of casein kinase 2 in vitro and in cells” (Bioorg Med Chem, 2014)
